High-throughput results deposited in PubChem BioAssay by several laboratories.
ROMK mod: ROMK potassium channel modulators, primary screen, cell-based, thallium flux, MLSMR library. ATP-sensitive inward rectifier potassium channel 1 (Homo sapiens), P48048. Tet-inducible ROMK, thallium flux fluorescence; actives lie on both sides. B-score at 10 µM. actives 2% (n = 130,000). AID 1918, 2009;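 active = signal ratio slope over the read window, or its plate-corrected B-score, at least 3 SD from the plate mean, either direction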;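 also: B-score of the F/F0 ratio slope over 7 to 12 s after thallium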
Target sequence (P48048 whole entry, looked up): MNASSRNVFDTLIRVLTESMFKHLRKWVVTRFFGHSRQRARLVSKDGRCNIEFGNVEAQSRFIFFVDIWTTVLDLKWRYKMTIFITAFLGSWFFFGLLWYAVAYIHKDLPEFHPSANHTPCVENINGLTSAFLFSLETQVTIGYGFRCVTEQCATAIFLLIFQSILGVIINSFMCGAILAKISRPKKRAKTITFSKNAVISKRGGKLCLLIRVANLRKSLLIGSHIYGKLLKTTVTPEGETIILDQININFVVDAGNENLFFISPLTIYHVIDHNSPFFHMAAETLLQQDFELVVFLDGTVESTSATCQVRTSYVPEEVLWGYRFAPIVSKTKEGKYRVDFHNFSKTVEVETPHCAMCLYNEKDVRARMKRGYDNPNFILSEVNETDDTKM
MT stabilize HCS: microtubule stabilizers in HeLa cells, primary screen, imaging, high-content imaging; HeLa tubulin immunostaining HCS, 24 h; share of cells brighter than vehicle mean+2SD; % tubulin-high responders, % at 10 µM; actives 0.83% (n = 200,000); AID 2205, 2009;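 active = plate Z-score above 3 for both tubulin-high and condensed-nucleus cell shares, with cell loss under 80%, at 10 µM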;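 also: anti alpha tubulin signal scored within the nucleus-defined area of each cell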
bCat nuc transl: modulators of beta-catenin nuclear translocation, primary screen, imaging, HeLa cells, immunofluorescence, high-content; AID 1665, 2009; actives 0.3% (n = 190,000); nuclear translocation activity, % at 5 µM;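 active = nuclear translocation activity above 50% at 5 µM, with a well cell count of 50 or more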;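 also: per-cell ratio of nuclear to cytoplasmic median beta-catenin stain intensity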
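Assay system: human HeLa cells, native beta-catenin; doses: 5 µM primary, 0.02–20 µM confirmation; incubation: compound treatment 24 h, 37°C, 5% CO2; technique: fluorescence imaging of beta-catenin antibody stain plus DAPI; measure: % activation, nuclear-to-cytoplasmic median beta-catenin signal ratio per cell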
Of the large screens only hits and unclear results are named; the others gave an inactive call. Compounds with a hit are over-represented: about 1.9% of the library has one in this group of screens.

CCN1C(=O)/C(=C/N(C(C)=O)c2ccccc2)N(c2ccccc2)C1=S	ROMK mod -3.8
COc1ccc(C(C)=O)cc1CN1CCCCC1	none (no result: ROMK mod)
C/C(CCC12CC3CC(CC(C3)C1)C2)=N\NC(N)=S	none (no result: bCat nuc transl)
N#Cc1ccccc1OCC(=O)OCC(=O)N1CCN(C(=O)c2ccco2)CC1	none
NC(=S)NC(=O)/C=C/c1ccccc1	none (no result: ROMK mod)
CC1Cc2ccccc2N1C(=O)C1CCCN(S(=O)(=O)c2cccc3nsnc23)C1 (centres undefined)	ROMK mod -3.1 (no result: bCat nuc transl)
C[C@@H]1NC(=O)c2cc([N+](=O)[O-])cc(I)c2OCC[C@@H](C(N)=O)NC(=O)[C@H](CCC(=O)O)NC1=O	none (no result: bCat nuc transl)
CC(CCc1ccccc1)NC(=O)CN1CCN(c2ccc(O)cc2)CC1 (centres undefined)	none
COc1cccc(/C(N)=N/OC(=O)Cc2ccccc2[N+](=O)[O-])c1	none
CC(=O)NC(=S)Nc1ccc(NC(=S)NC(=O)/C=C/c2ccco2)cc1	none (no result: MT stabilize HCS)
CCOc1ccccc1C(=O)NC(C)c1ccc2c(c1)OCO2 (centres undefined)	MT stabilize HCS 42
O=C(N/N=C/c1cccs1)c1cc(C2CC2)nc2ccccc12	MT stabilize HCS 17, bCat nuc transl 61
O=C(C[n+]1ccc(-c2nnc3n2CCC3)cc1)c1ccc(Cl)c(Cl)c1	none
CCOc1ccc(NC(=O)Nc2cccnc2)cc1	none
Cc1ccc(S(=O)(=O)N2CCC(C(=O)NCc3ccncc3)CC2)cc1	none (no result: ROMK mod)
CCc1sc(NC(C)=O)nc1-c1ccccc1	none
C[C@@]12CCC=C[C@H]1[C@H](c1ccc(F)c(/C=C/c3ccccc3)c1)N(Cc1ccccc1)C2=O	none (no result: ROMK mod, MT stabilize HCS)
CC(C)CNC(=O)C(=O)N/N=C/c1cccs1	none
COc1ccc(-n2cc(C#N)c(=O)n(Cc3ccc(F)cc3)c2=O)cc1	MT stabilize HCS 24
N#CC1=C(N)Oc2ccc3ccc(O)cc3c2C1c1cccnc1 (centres undefined)	none (no result: ROMK mod)
N#CC1=C(N)Oc2ccc3ccccc3c2C1c1cccnc1 (centres undefined)	MT stabilize HCS 16
Cc1cc(C)cc(C(=O)NC(=S)Nc2ccc(Cc3ccncc3)cc2)c1	MT stabilize HCS 12
N/C(=N\OC(=O)CN1C(=O)c2ccccc2C1=O)c1ccc(Br)cc1	none
Cc1ccc(C)c(-n2c(-c3ccc(Br)cc3)csc2=NC(=O)c2ccccc2F)c1	none (no result: ROMK mod, MT stabilize HCS)
C#CC1(NC(=O)NC(C)C)CCCCC1	none
COc1ccc(NC(=O)c2c(Cl)n(C)c3ccccc23)cc1	MT stabilize HCS 49 (no result: ROMK mod)
CN1C(=O)/C(=N\OC(=O)c2ccccc2Cl)c2ccccc21	none
Cc1cc(C)nc(/N=C(\N)Nc2ccc(F)c([N+](=O)[O-])c2)n1	none (no result: ROMK mod, bCat nuc transl)
CC(C)CCNC1=CC(=O)CC(c2ccccc2)C1 (centres undefined)	MT stabilize HCS 13 (no result: bCat nuc transl)
Cc1ccc(C(=O)NCc2ccco2)cc1S(=O)(=O)N1CCCCC1	none (no result: ROMK mod)
COc1cccc(N/C(SC)=C(/C#N)C(N)=O)c1	MT stabilize HCS 22 (no result: ROMK mod)
Cc1noc(C(=O)Nc2cccc(O)c2)c1Cl	none (no result: MT stabilize HCS)
CSc1ccccc1NC(=O)c1cc2ncc(Br)cn2n1	none
CCOc1cc(CNc2ccc3c(c2)OCCO3)cc(Br)c1OCC	bCat nuc transl 120 (no result: ROMK mod)
CCOC(=O)CSC1=C(C#N)C(c2ccc(C)s2)CC(=O)N1 (centres undefined)	MT stabilize HCS 31
COCCOC(=O)c1[nH]c2c(c1C)C(=O)CC(c1ccc(F)cc1)C2 (centres undefined)	MT stabilize HCS 22, bCat nuc transl 78 (no result: ROMK mod)
CCc1cc2c(=O)c(-c3cscn3)coc2cc1OC	none (no result: ROMK mod, MT stabilize HCS)
CCN(CC)S(=O)(=O)c1ccc(N2CCCC2)c(NC(=O)Cc2ccccc2)c1	none (no result: ROMK mod, MT stabilize HCS)
COCCNC(=O)c1cc(-c2ccccc2OC)on1	MT stabilize HCS 31 (no result: ROMK mod)
Cc1ccc(N2C(=O)c3cccc4c([N+](=O)[O-])ccc(c34)C2=O)c2cccnc12	bCat nuc transl 52 (no result: ROMK mod, MT stabilize HCS)
Cc1ccc(NC2=CC(=O)CC(c3ccccc3)C2)cc1 (centres undefined)	MT stabilize HCS 20
Cc1nn(C)cc1/C=N/NC(=O)Cn1nccc1C	none (no result: ROMK mod)
COc1cc(OC)cc(C(=O)Nc2c(C)nn(-c3ccccc3)c2C)c1	MT stabilize HCS 13
COCCOC(=O)c1[nH]c2c(c1C)C(=O)CC(c1ccccc1)C2 (centres undefined)	MT stabilize HCS 25, bCat nuc transl 95 (no result: ROMK mod)
CCC(C)NC(=O)COc1ccccc1[N+](=O)[O-] (centres undefined)	none (no result: ROMK mod)
CCN(C(=O)COC(=O)c1ccc(Cl)c(N)c1)C1CCS(=O)(=O)C1 (centres undefined)	none
N#CC1=C(SCC(=O)Nc2ccccc2)NC(=O)CC1c1ccco1 (centres undefined)	MT stabilize HCS 50 (no result: bCat nuc transl)
COc1ccccc1NC(=O)N(Cc1ccco1)Cc1cc2ccc(C)c(C)c2[nH]c1=O	bCat nuc transl 122 (no result: ROMK mod)
Nc1oc2ccc(F)cc2c(=O)c1C=O	none (no result: bCat nuc transl)
C/C(=N\NC(=O)C(=O)Nc1cccc(Cl)c1C)c1ccncc1	none
COc1ccccc1NC(=O)c1ccc(-n2cccn2)nc1	none (no result: ROMK mod, bCat nuc transl)
C=CCN(C(=O)c1ccccc1)c1ccc(OC)cc1	MT stabilize HCS 43 (no result: ROMK mod)
c1ccc(CCNc2ncnc3nc[nH]c23)cc1	none (no result: ROMK mod)
COc1cc(C2Nc3ccc4ncccc4c3C3=C2C(=O)CCC3)cc(OC)c1O (centres undefined)	MT stabilize HCS 48 (no result: ROMK mod)
CCOc1ccc(-c2cc(C(=O)N3CCN(C)CC3)c3ccccc3n2)cc1	none (no result: ROMK mod, bCat nuc transl)
COc1ccc(Nc2nnc(SCc3cn4c(C)cccc4n3)s2)cc1	MT stabilize HCS 19 (no result: ROMK mod)
COc1ccc(C(=O)Oc2cccnc2)cc1	none (no result: bCat nuc transl)
COc1ccc(-c2nnnn2-c2ccccc2OC)cc1	MT stabilize HCS 20 (no result: ROMK mod)
CCOc1ccc(-c2cc(C(=O)N3CCN(c4ccccn4)CC3)c3ccccc3n2)cc1	MT stabilize HCS 24 (no result: ROMK mod, bCat nuc transl)
Cc1nc2ccccc2nc1OCc1ccccc1	none (no result: ROMK mod)
Cc1ccc2c(c1)-c1c(ssc1=S)C(C)(C)N2C(=O)c1ccco1	MT stabilize HCS 37
O=C(CN1C(=O)/C(=C/c2c(F)cccc2Cl)Oc2ccccc21)NCc1ccco1	MT stabilize HCS 19 (no result: ROMK mod)
O=c1oc2c(CN3CCCCCC3)c(O)ccc2cc1-c1nc2ccccc2[nH]1	none (no result: ROMK mod, MT stabilize HCS)
COC(=O)c1c(NC(=O)CSc2nc3ccccc3c(=O)n2Cc2ccco2)sc(C)c1C	none (no result: ROMK mod)
CCOc1ccc2[nH]c(=O)c(CN(Cc3cccs3)Cc3nnnn3C(C)(C)C)cc2c1	MT stabilize HCS 33
COc1ccc(N2Cc3ccccc3C2=NC(=O)c2cncc(Br)c2)cc1	none
CCOC(=O)C1(Cc2ccccc2)CCCN(C2CCCC2)C1 (centres undefined)	none
Cc1ccc(/C=N/NC(=O)c2ccoc2C)o1	none (no result: ROMK mod)
O=C1CC(N2CCN(c3ccc(O)cc3)CC2)C(=O)N1Cc1cccs1 (centres undefined)	none (no result: ROMK mod)
CC(C)c1ccc2c(c1)C1Cc3ccccc3C1N2 (centres undefined)	none
O=C(N=Nc1c(O)[nH]c2ccc(Br)cc12)c1ccccc1-n1cccc1	bCat nuc transl 154
CS(=O)(=O)N(CC(=O)Nc1ccc(S(=O)(=O)N2CCCC2)cc1)c1cccc(F)c1	none (no result: ROMK mod, MT stabilize HCS)
CCOC(=O)CSc1ncnc2c1nnn2-c1ccc(F)cc1	none
CN1CCN(c2ccc(CNS(=O)(=O)c3ccsc3)cc2)CC1	none (no result: ROMK mod, MT stabilize HCS)
CC(=O)NS(=O)(=O)c1ccc(NC(=O)CN2C(=O)C3C4C=CC(C4)C3C2=O)cc1 (centres undefined)	none
